The source made the active and inactive calls.
Experiments:
[1] = target: T1, Fatty-acid amide hydrolase 1 (Homo sapiens) (UniProt O00519); experiment: Inhibition of recombinant human FAAH using AMC arachidonoylamide as substrate at 10 uM after 30 mins by fluorescence assay relative to control
T1 sequence (whole entry): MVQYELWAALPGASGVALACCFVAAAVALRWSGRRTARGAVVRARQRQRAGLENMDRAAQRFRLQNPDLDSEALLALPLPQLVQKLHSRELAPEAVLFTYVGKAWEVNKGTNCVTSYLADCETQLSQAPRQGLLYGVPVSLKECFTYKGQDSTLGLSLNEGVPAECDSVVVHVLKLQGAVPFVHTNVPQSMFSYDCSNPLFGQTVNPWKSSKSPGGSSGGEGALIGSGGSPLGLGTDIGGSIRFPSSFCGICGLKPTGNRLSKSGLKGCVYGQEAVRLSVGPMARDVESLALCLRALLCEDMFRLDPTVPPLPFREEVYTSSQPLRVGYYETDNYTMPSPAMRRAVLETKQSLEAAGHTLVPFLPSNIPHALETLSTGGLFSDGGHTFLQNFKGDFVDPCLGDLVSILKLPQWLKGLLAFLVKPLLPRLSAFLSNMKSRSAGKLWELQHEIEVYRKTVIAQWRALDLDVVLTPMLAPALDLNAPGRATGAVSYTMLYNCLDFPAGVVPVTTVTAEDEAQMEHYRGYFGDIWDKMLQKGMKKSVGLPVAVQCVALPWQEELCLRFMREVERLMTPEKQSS
Method in brief: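 Human recombinant FAAH (0.9 µg/well) in 125 mM Tris pH 9.0 with 1 mM EDTA and 0.1 mg/ml BSA at room temperature. Substrate was AMC arachidonoylamide, final 10 µM. Compound range 200–0.0128 µM. Fluorescence (ex 340/em 460 nm) read after 30 min with no-enzyme blanks subtracted. IC50 from sigmoidal dose-response fit.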

[2] = target: Cannabinoid receptor 2 (Homo sapiens) (UniProt P34972); experiment: Displacement of [3H]CP55,940 from human CB2 receptor expressed in CHOK1 cell membranes at 10 uM after 90 mins relative to control
Method in brief: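 Membranes expressing hCB1 or hCB2 were incubated in 50 mM Tris-HCl, 2.5 mM EDTA, 5 mM MgCl2 with fatty-acid-free BSA, pH 7.4. Incubation with compound and 0.5 nM [3H]CP55,940 for 90 min at 30 °C. Nonspecific binding defined with 10 µM […]. Samples were filtered on GF/B, washed twelve times with ice-cold buffer, and radioactivity counted.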

Mus musculus [3] = experiment: Antinociceptive activity in po dosed oxaliplatin-induced neuropathic pain 4r5CD-1 albino mouse model assessed as pain relief treated on day 15 post oxaliplatin treatment by cold plate test; assay type: functional, organism-based
Method in brief: (§1)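 Male CD-1 mice (22–25 g) received oxaliplatin 2.4 mg/kg i.p. in 5% glucose on days 1-2, 5-9, 12-14. On day 15 a single p.o. dose (10 or 30 mg/kg) suspended in CMC was given. Cold plate at 4 °C ± 1 °C, 60 s cut-off, latency to first paw lick or lift timed after dosing. 10 mice per group over 2 sets, mean ± S.E.M., one-way ANOVA with Bonferroni.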

Mus musculus [4] = experiment: Antinociceptive activity in oxaliplatin-induced neuropathic pain 4r5CD-1 albino mouse model assessed as reduction in licking latency at 10 mg/kg, po treated on day 15 post oxaliplatin treatment measure at 30 mins post dose by cold plate test; assay type: functional, organism-based; method in brief: as §1
Mus musculus [5] = experiment: Antinociceptive activity in oxaliplatin-induced neuropathic pain 4r5CD-1 albino mouse model assessed as reduction in licking latency at 30 mg/kg, po treated on day 15 post oxaliplatin treatment measure at 30 to 45 mins post dose by cold plate test; assay type: functional, organism-based; method in brief: as §1
Mus musculus [6] = experiment: Antinociceptive activity in oxaliplatin-induced neuropathic pain 4r5CD-1 albino mouse model assessed as reduction in cold allodynia at 30 mg/kg, po cotreated with oxaliplatin on day 1 to 14 measured on day 7 and 15 by cold plate test; assay type: functional, organism-based
Method in brief: (§2)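 Male CD-1 mice (22–25 g) given oxaliplatin 2.4 mg/kg i.p. in 5% glucose on days 1-2, 5-9, 12-14. Compound suspended in CMC, 30 mg/kg p.o., given on the same schedule. Cold plate held at 4 °C ± 1 °C, 60 s cut-off. Latency to first hind-paw lifting or licking recorded on days 7 and 15, 24 h after the last dose. 10 mice per group over 2 sets, mean ± S.E.M.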

Mus musculus [7] = experiment: Antinociceptive activity in oxaliplatin-induced 4r5CD-1 albino mouse assessed as […] pain relief at 30 mg/kg, po cotreated with oxaliplatin on day 1 to 14 measured up to 24 hrs post last on day 15 by cold plate test; assay type: functional, organism-based; method in brief: as §2
Mus musculus [8] = experiment: Effect on 2-AG level in brain of oxaliplatin-induced neuropathic pain 4r5CD-1 albino mouse model at 30 mg/kg, po measured at 1 hr post last dose on day 15 by LC-MS/MS analysis; assay type: functional, organism-based
Method in brief: (§3)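 Mice received oxaliplatin 2.4 mg/kg i.p. plus compound 30 mg/kg p.o. or vehicle for 14 days. On day 15 they were decapitated 1 h after the last dose. Brain and spinal cord were washed in PBS and snap-frozen. 2-AG was quantified by LC-MS/MS.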

Mus musculus [9] = experiment: Effect on 2-AG level in spinal cord of oxaliplatin-induced neuropathic pain 4r5CD-1 albino mouse model at 30 mg/kg, po measured at 1 hr post last dose on day 15 by LC-MS/MS analysis; assay type: functional, organism-based; method in brief: as §3
[10] = target: T2, Monoglyceride lipase (Homo sapiens) (UniProt Q99685); conditions: 20 uM
T2 sequence (whole entry): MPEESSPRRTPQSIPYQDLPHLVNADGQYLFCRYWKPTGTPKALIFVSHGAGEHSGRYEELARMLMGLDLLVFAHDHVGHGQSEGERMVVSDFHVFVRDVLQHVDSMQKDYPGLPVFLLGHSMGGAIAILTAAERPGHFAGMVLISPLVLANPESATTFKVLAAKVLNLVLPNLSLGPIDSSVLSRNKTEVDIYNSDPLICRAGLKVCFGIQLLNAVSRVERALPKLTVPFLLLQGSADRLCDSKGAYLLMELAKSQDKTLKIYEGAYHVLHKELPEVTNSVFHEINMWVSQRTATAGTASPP

[11] = target: T2, Monoglyceride lipase (Homo sapiens); conditions: 20 uM; remark: listed apart in the source

Cannabinoid receptor 2 (Homo sapiens), sequence (P34972 whole entry): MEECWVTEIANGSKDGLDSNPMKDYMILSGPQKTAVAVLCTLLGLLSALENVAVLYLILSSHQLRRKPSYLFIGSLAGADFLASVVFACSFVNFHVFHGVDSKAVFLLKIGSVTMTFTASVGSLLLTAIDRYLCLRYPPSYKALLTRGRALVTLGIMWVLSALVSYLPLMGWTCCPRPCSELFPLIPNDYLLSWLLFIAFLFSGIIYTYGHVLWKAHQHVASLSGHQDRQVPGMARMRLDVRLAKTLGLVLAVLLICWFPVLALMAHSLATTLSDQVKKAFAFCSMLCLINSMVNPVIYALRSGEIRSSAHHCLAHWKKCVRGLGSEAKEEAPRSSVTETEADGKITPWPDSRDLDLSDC

## Cc1cccc(Cn2nc(C(=O)N3CCC(Cc4ccccc4)CC3)cc2-c2ccc(O)cc2)c1
[1]
  inhibition: 7%
[2]
  inhibition: 35%
Mus musculus [3]
  Activity: Dose-dependent effect
Mus musculus [4]
  Activity: Active
Mus musculus [5]
  Activity: Active
Mus musculus [6]
  Activity: Active
Mus musculus [7]
  Activity: Active
Mus musculus [8]
  Activity: inactive
Mus musculus [9]
  Activity: inactive
[10]
  inhibition: Active
[11]
  inhibition: Active

From ChEMBL document CHEMBL4033784, “Discovery of 1,5-Diphenylpyrazole-3-Carboxamide Derivatives as Potent, Reversible, and Selective Monoacylglycerol Lipase (MAGL) Inhibitors” (J Med Chem, 2018)
